Assay results: ChEMBL document CHEMBL4428066, “Small Molecule Reversible Inhibitors of Bruton's Tyrosine Kinase (BTK): Structure-Activity Relationships Leading to the Identification of 7-(2-Hydroxypropan-2-yl)-4-[2-methyl-3-(4-oxo-3,4-dihydroquinazolin-3-yl)phenyl]-9H-carbazole-1-carboxamide (BMS-935177)” (J Med Chem, 2016)
Active and inactive are the calls of the source. The calls are words filed in the database; no cut-off is given here.

How the values were obtained:
[1] = AUC (0 to 24 hrs) in Balb/C mouse at 10 mg/kg, po; type: ADME, organism-based; set-up: time < 24 hr, dose 10 mg/kg, route oral; conditions: in vivo
How it was run: (§1)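 Male Balb/C mice dosed orally once at 10 mg/kg in PEG300/TPGS/ethanol (90/5/5 v/v/v).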

[2] = Cmax in Balb/C mouse at 10 mg/kg, po; type: ADME, organism-based; set-up: dose 10 mg/kg, route oral; conditions: in vivo; how it was run: as §1
[3] = biological target: T1, Tyrosine-protein kinase BTK (Homo sapiens, UniProt Q06187); test: Inhibition of His-tagged full length human recombinant BTK expressed in baculovirus using fluoresceinated peptide substrate after 60 mins by fluorescent electrophoretic separation
Homo sapiens = species on record: Homo sapiens; test: Selectivity ratio of IC50 for GST-tagged human recombinant LCK using FITC-AHAEGIYLFKKK-NH2 as substrate to IC50 for His-tagged full length human recombinant BTK expressed in baculovirus
How it was run: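 Fold selectivity is the LCK enzyme IC50 divided by the BTK enzyme IC50. The footnotes give each IC50 as the mean of three (or at least three) determinations, with some as single determinations.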

[4] = biological target: T1, Tyrosine-protein kinase BTK; test: Inhibition of BTK in human RamosB cells assessed as suppression of BCR/anti-IgM stimulated calcium flux pre-incubated for 1 hr followed by BCR/anti-IgM stimulation; type: cell-based
[5] = Stability in mouse liver microsomes; type: ADME, Microsome
Mus musculus = test: Decrease in anti-KLH IgM titers in chronic Balb/C mouse KLH antibody response model at 30 mg/kg, po administered through oral gavage after 14 days by ELISA; type: functional, organism-based; conditions: in the assay text read “IgG” for “IgM”
How it was run: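 Chronic KLH challenge model in mice with compound given by mouth. Anti-KLH IgM appears in the first week after challenge. Switching to IgG anti-KLH is evident by day 14.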

[6] = Permeability of the compound at pH 7 by PAMPA; type: ADME; conditions: for Papp: read-out: permeability
[7] = Drug metabolism in rat liver microsomes assessed as aniline metabolite formation; type: ADME, Microsome
How it was run: (§2)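 Compounds were incubated with human or rat liver microsomes. Metabolites were profiled for hydrolysis to the aniline and, where applicable, for N-dealkylation giving the bis-aniline.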

[8] = Drug metabolism in human liver microsomes assessed as aniline metabolite formation; type: ADME, Microsome; how it was run: as §2
[9] = Toxicity in mouse administered orally as multiple day dosing schedule; conditions: in vivo, po
[10] = Drug metabolism in rat liver microsomes assessed as bis-aniline metabolite formation; type: ADME, Microsome; how it was run: as §2
[11] = Drug metabolism in human liver microsomes assessed as bis-aniline metabolite formation; type: ADME, Microsome; how it was run: as §2

T1 sequence (Q06187 whole entry): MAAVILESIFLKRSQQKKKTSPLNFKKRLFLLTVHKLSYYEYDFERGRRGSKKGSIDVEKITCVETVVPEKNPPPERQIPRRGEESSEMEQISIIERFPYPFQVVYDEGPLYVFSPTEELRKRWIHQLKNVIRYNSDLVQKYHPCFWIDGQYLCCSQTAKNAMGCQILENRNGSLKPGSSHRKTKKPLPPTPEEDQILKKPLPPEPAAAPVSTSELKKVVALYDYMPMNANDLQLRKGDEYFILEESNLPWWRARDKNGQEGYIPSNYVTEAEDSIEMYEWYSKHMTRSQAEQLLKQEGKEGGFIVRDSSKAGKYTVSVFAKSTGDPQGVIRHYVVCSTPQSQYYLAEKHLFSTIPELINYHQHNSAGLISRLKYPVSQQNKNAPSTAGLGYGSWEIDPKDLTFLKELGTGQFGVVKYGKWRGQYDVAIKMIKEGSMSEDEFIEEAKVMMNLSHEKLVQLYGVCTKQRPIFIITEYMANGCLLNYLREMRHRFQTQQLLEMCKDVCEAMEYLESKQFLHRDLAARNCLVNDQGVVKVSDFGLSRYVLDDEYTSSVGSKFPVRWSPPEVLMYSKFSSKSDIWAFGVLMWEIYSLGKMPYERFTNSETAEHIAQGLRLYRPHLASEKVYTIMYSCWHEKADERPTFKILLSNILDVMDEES

AUC(0-t) at 24 h [1]	Cmax [2]	IC50 [3]	Ratio IC50 (Homo sapiens)	IC50 [4]	Stability [5]	Papp [6]	Drug metabolism [7]	Drug metabolism [8]	Drug metabolism [10]	permeability [6]	Drug metabolism [11]	Compound	Activity (Mus musculus)	Activity [9]
19 µM·h	2.1 µM											CC(C)(O)c1ccc2c(c1)[nH]c1c(C(N)=O)ccc(-c3cccc(-n4cnc5ccccc5c4=O)c3F)c12		
120 µM·h	8.06 µM	2 nM	89	24 nM								Cc1c(-c2ccc(C(N)=O)c3[nH]c4cc(C(C)(C)O)ccc4c23)cccc1-n1cnc2cc(F)ccc2c1=O		
		3 nM	33	26 nM								Cc1c(-c2ccc(C(N)=O)c3[nH]c4cc(C(C)(C)O)ccc4c23)cccc1N1CCc2ccccc2C1=O		
41 µM·h	4.41 µM	2 nM	48	48 nM	Stable							Cc1c(-c2ccc(C(N)=O)c3[nH]c4cc(C(C)(C)O)ccc4c23)cccc1N1Cc2ccc(F)cc2C1=O	inactive	
63 µM·h	6.85 µM	2 nM	88	34 nM								Cc1c(-c2ccc(C(N)=O)c3[nH]c4cc(C(C)(C)O)ccc4c23)cccc1-n1cnc2c(F)cccc2c1=O		
14 µM·h	4.65 µM	3 nM	146	22 nM								Cc1c(-c2ccc(C(N)=O)c3[nH]c4cc(CO)ccc4c23)cccc1-n1cnc2ccccc2c1=O		
0.4 µM·h	0.09 µM	5 nM	15			14.7 ×10⁻⁶ cm/s						Cc1c(NC(=O)c2ccc(F)cc2)cccc1-c1ccc(C(N)=O)c2[nH]c3cc(C(=O)N4CCN(C)CC4)ccc3c12		
		5 nM	44	144 nM								Cc1c(-c2ccc(C(N)=O)c3[nH]c4cc(C(C)(C)O)ccc4c23)cccc1-n1ccc2ccccc2c1=O		
		5 nM	25	154 nM								Cc1c(-c2ccc(C(N)=O)c3[nH]c4cc(C(C)(C)O)ccc4c23)cccc1N1Cc2ccccc2C1=O		
5 µM·h	1.57 µM	9 nM	9			58.7 ×10⁻⁶ cm/s	Metabolite_Detected	Metabolite_Detected				Cc1c(NC(=O)c2ccc(F)cn2)cccc1-c1ccc(C(N)=O)c2[nH]c3cc(C(=O)N4CCN(C)CC4)ccc3c12		
36 µM·h	7.96 µM	11 nM	61				Metabolite_Detected	Metabolite_Detected	Metabolite_Detected	Impermeable	Metabolite_Detected	Cc1c(NC(=O)c2ccc(F)cc2)cccc1-c1ccc(C(N)=O)c2[nH]c3cc(NC(C)C)ccc3c12		Toxic
113 µM·h	9.77 µM	7 nM	52	40 nM								Cc1c(-c2ccc(C(N)=O)c3[nH]c4cc(C(C)(C)O)ccc4c23)cccc1-n1cnc2ccc(F)cc2c1=O		
0.3 µM·h	0.178 µM	5 nM	14	238 nM								Cc1c(-c2ccc(C(N)=O)c3[nH]c4cc(C(=O)N5CCN(C)CC5)ccc4c23)cccc1N1Cc2ccccc2C1=O		
58 µM·h	6.74 µM	5 nM	61	18 nM								Cc1c(-c2ccc(C(N)=O)c3[nH]c4cc(C(C)(C)O)ccc4c23)cccc1-n1cnc2cccc(F)c2c1=O		
